In publication PMC12667952 (bioRxiv, 2025):
Where a chain is given by its changes, count along the chain named. Where two headings read alike, the source gives them in different places.

Experiments:
CCI mice = assay: Cold allodynia; format: in vivo, mouse; conditions: control compound gabapentin 100 mg/kg, by 2-hour time point
How it was run: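 CCI mice tested 14 days after surgery. […] Acetone-evoked cold allodynia scored before surgery, at t = 0 before dosing, and at 0.5, 1, 1.5, 2, 4 and 6 h. Expressed as % of maximal possible responses. Two-way ANOVA with Dunnett's test versus vehicle.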

mice [1] = conditions: 50 mg/kg; cited from earlier work
hGlyT2^D633E [2] = molecular target: T1, hGlyT2^D633E (Homo sapiens, UniProt Q9Y345, D633E); assay: Reversibility; format: cell-based
T1 sequence (Q9Y345 1-797 D633E): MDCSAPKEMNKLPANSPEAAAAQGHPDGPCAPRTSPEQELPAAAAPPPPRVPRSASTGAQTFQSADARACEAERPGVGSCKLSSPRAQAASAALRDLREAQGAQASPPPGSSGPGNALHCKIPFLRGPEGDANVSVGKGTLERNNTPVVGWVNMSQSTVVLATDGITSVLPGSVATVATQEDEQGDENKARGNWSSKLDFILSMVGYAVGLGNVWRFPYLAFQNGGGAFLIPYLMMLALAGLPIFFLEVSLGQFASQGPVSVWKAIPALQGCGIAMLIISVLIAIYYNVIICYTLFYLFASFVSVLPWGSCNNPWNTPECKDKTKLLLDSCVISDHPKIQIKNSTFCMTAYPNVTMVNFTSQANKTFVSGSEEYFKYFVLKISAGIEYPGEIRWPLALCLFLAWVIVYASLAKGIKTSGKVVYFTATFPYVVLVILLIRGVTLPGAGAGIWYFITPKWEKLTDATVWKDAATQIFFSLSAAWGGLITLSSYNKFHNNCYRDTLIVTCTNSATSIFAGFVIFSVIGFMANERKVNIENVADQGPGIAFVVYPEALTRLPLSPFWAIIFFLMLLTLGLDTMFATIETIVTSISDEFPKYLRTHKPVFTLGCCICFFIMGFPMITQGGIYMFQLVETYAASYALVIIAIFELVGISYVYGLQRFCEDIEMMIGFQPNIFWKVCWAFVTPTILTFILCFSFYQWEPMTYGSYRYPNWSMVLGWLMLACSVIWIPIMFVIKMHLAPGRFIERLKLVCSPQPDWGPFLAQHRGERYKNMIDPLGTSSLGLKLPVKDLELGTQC

hGlyT2^WT [3] = molecular target: T2, hGlyT2^WT (Homo sapiens, UniProt Q9Y345); format: cell-based
T2 sequence (Q9Y345 1-797): T1 sequence (Q9Y345 1-797 D633E) with E633D

hGlyT2^WT [4] = molecular target: T2, hGlyT2^WT; assay: Sodium dependence of inhibition of glycine transport currents; format: cell-based; conditions: IC50 at 100 mM Na+, 100 mM Na+, 300 μM glycine
hGlyT2^WT [5] = molecular target: T2, hGlyT2^WT; assay: Reversibility; format: cell-based
How it was run: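 Xenopus oocytes injected with 20 ng hGlyT2 WT cRNA and held 3–6 days at 18 °C. Glycine currents recorded by two-electrode voltage clamp at −60 mV. Test compound applied at a single concentration (10 μM maximum), then washed out. Recovery of 30 µM glycine-evoked currents followed to 30 min, normalised to pre-inhibitor current. n ≥ 5 from at least two frogs.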

hGlyT2^W215F [6] = molecular target: T3, hGlyT2^W215F (Homo sapiens, UniProt Q9Y345, W215F); assay: Reversibility; format: cell-based
T3 sequence (Q9Y345 1-797 W215F): T1 sequence (Q9Y345 1-797 D633E) with W215F, E633D

mice [7] = conditions: 50 mg/kg; cited from earlier work; remark: listed apart in the source
hGlyT2^D633E [8] = molecular target: T1, hGlyT2^D633E; format: cell-based
hGlyT2^W215F [9] = molecular target: T3, hGlyT2^W215F; format: cell-based
[10] = cited from earlier work
C57BL/6J mice = assay: Conditioned place preference; format: in vivo, mouse; conditions: 10 mg/kg, i.p., positive control
GlyT2 = conditions: read-out: IC50 for GlyT2; cited from earlier work

With `NCC1(CC(=O)O)CCCCC1` [Gabapentin, reference compound] the “Peak reduction of response rate to acetone stimulus” value (CCI mice) was 75%.
For `COc1cc(C(=O)NCC2(N(C)C)CCCC2)cc(OC)c1OCc1ccccc1` [ORG25543, 4-(benzyloxy)-N-{[1-(dimethylamino)cyclopentyl]methyl}-3,5-dimethoxybenzamide, reference compound], the Mechanical allodynia (mice [1]) is given as “reversed mechanical allodynia”, the “Washout of inhibitor from hGlyT2^D633E” value (hGlyT2^D633E [2]) is given as “recovery from ORG25543 within five minutes” and the IC50 (hGlyT2^WT [3]) is given as 11.4 nM. The IC50 (hGlyT2^WT [4]) was 17.6 nM, the “Glycine currents restored, of pre-inhibitor levels” value (hGlyT2^WT [5]; after 30 minutes washout) was 12.5% and the “Reversibility of inhibition (recovery of glycine-induced currents)” value (hGlyT2^WT [5]; washout, hGlyT2^WT) was “minimal restoration of glycine-induced currents 30-minutes post-ORG25543”. For the same compound, the “Washout of inhibitor from hGlyT2^W215F” value (hGlyT2^W215F [6]) was “significantly increased the rate of ORG25543 washout”, the “Side effects coinciding with analgesic dose” value (mice [7]) was “near-complete loss of rotarod performance, seizures and in one case, lethality” and the “Reduction in potency of inhibition, D633E versus WT” value (hGlyT2^D633E [8]) was ~ 14 fold. For the same compound, the “Decrease in potency of inhibition, W215F versus WT” value (hGlyT2^W215F [9]) was “~three-fold” and the “Effects on inflammatory and acute nociceptive pain thresholds” value [10] was “no effects”.
In the case of `CN1CC[C@]23c4c5ccc(O)c4O[C@H]2[C@@H](O)C=C[C@H]3[C@H]1C5` [morphine, reference compound], the “Preference for the paired chamber” value (C57BL/6J mice) is reported as “significant increase in preference for the paired chamber”.
In the case of `CCCCCCCC/C=C\CCCCCCCC(=O)N[C@H](CCCCN)C(=O)O` [oleoyl-D-lysine], the “Effects on inflammatory and acute nociceptive pain thresholds” value [10] is listed as “no effects”.
In the case of `CCCCOc1c(OC)cc(C(=O)NCC2(N(C)C)CCOCC2)cc1OC` [opiranserin], the IC50 (GlyT2) is listed as 860 nM.
